Assay results taken from ChEMBL document CHEMBL1146117, “Inhibitors of human mitotic kinesin Eg5: characterization of the 4-phenyl-tetrahydroisoquinoline lead series” (Bioorg Med Chem Lett, 2006).

How the values were obtained:
[1] = target: T1, Kinesin-like protein KIF11 (Homo sapiens, UniProt P52732); assay: Inhibition of Eg5 by ATPase assay; assay type: functional
T1 sequence (P52732 whole entry): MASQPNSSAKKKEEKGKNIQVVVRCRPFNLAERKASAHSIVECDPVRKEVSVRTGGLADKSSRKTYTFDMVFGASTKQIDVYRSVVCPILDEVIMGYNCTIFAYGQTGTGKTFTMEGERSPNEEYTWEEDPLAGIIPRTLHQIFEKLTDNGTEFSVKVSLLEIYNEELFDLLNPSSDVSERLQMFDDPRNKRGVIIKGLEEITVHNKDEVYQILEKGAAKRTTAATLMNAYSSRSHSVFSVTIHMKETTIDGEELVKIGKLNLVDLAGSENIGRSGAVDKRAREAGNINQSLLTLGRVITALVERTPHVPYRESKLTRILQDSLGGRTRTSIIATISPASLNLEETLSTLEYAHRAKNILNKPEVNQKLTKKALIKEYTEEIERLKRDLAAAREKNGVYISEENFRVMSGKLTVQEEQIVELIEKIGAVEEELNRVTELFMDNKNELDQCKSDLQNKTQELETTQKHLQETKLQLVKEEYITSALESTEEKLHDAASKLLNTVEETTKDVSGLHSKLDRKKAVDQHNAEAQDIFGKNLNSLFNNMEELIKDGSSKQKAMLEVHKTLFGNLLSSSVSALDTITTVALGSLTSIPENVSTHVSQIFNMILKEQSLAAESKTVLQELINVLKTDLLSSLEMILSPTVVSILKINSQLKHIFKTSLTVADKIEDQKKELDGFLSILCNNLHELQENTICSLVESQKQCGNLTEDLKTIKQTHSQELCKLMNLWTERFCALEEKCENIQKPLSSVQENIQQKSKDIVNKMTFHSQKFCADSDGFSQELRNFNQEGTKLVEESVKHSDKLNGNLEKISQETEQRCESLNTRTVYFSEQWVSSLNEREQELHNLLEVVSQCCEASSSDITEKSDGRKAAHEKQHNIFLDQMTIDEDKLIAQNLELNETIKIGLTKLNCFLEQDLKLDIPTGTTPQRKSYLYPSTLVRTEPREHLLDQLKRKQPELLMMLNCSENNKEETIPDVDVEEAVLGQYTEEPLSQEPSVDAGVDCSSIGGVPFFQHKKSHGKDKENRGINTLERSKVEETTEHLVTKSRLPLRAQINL
Summary of the method: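 Eg5 motor-domain protein ATPase activity read with a Kinase-Glo luminescent ATP kit. IC50 taken from dose–response curves of triplicate data points. Values are means ± SD of three independent experiments.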

A2780 = assay: Antiproliferative activity against human A2780 cells; assay type: functional, cell-based
Summary of the method: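 A2780 ovarian carcinoma cells were exposed to compound for 72 h. IC50 derived from dose–response curves of triplicate data points, reported as the mean ± SD of three independent experiments.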

Row | SMILES | IC50 [1] | IC50 (A2780)
1 | CC(=O)N1Cc2c(ccc(C)c2C)C(c2ccccc2)C1 (stereo not given) | 17.9 µM | –
2 | Cc1ccc2c(c1C)CN(C(=O)c1ccccc1)CC2c1ccccc1 (stereo not given) | 16.4 µM | 7770 nM
3 | Cc1ccc2c(c1C)CN(C(=O)N1CCCCC1)CC2c1ccccc1 (stereo not given) | 12.8 µM | 2830 nM
4 | CN(C)C(=O)N1Cc2c(Cl)cccc2C(c2cccc(O)c2)C1 (stereo not given) | > 25 µM | –
5 | Cc1ccc2c(c1C)CN(C)CC2c1ccccc1 (stereo not given) | 18.4 µM | 7300 nM
6 | Cc1ccc2c(c1C)CN(C(=O)N1CCOCC1)CC2c1ccccc1 (stereo not given) | 22.3 µM | –
7 | COc1ccc2c(c1OC)CN(C(=O)N(C)C)CC2c1cccc(O)c1 (stereo not given) | 12.8 µM | 2920 nM
8 | Cc1ccc2c(c1C)CNCC2c1ccccc1 (stereo not given) | 8.33 µM | 9040 nM
9 | Cc1ccc2c(c1C)CN(C(=O)N(C)C)CC2c1ccc(O)cc1 (stereo not given) | > 25 µM | –

The next lines start with the values.

Row | IC50 [1] | IC50 (A2780) | SMILES
10 | 1.27 µM | 3440 nM | CN(C)C(=O)N1Cc2c(ccc(Cl)c2Cl)C(c2cccc(O)c2)C1 (stereo not given)
11 | 2.27 µM | 2310 nM | Cc1ccc2c(c1C)CN(CCN)CC2c1ccccc1 (stereo not given)
12 | 0.617 µM | 402 nM | COc1ccc2c(c1)CN(C(=O)N(C)C)CC2c1cccc(O)c1 (stereo not given)
13 | 2.49 µM | 1190 nM | CN(C)C(=O)N1Cc2cc(Cl)ccc2C(c2cccc(O)c2)C1 (stereo not given)
14 | 8.88 µM | 3240 nM | Cc1ccc2c(c1C)CN(CCCN(C)C)CC2c1ccccc1 (stereo not given)
15 | 0.808 µM | 879 nM | CN(C)C(=O)N1Cc2cc(Br)ccc2C(c2cccc(O)c2)C1 (stereo not given)
16 | 1.78 µM | 332 nM | COc1cccc2c1CN(C(=O)N(C)C)CC2c1cccc(O)c1 (stereo not given)
17 | 5.44 µM | 1210 nM | Cc1ccc2c(c1C)CN(C(=O)N(C)CCCN(C)C)CC2c1ccccc1 (stereo not given)
18 | 2.75 µM | 1200 nM | Cc1ccc2c(c1C)CN(C(=O)N(C)C)CC2c1ccccc1 (stereo not given)
19 | 4.71 µM | 2050 nM | Cc1cccc2c1CN(C(=O)N(C)C)CC2c1cccc(O)c1 (stereo not given)
20 | 0.344 µM | 186 nM | CCc1cccc2c1CN(C(=O)N(C)C)CC2c1cccc(O)c1 (stereo not given)
21 | 0.595 µM | 851 nM | Cc1ccc2c(c1)CN(C(=O)N(C)C)CC2c1cccc(O)c1 (stereo not given)
22 | 0.306 µM | 376 nM | Cc1ccc2c(c1C)CN(C(=O)N(C)C)CC2c1cccc(O)c1 (stereo not given)
